Laboratory results: ChEMBL document CHEMBL4732233, “Faropenem reacts with serine and metallo-β-lactamases to give multiple products” (Eur J Med Chem, 2021)

Experiments:
Bacteria [1] = test system: Bacteria
[2] = Drug metabolism assessed as VIM-2 (unknown origin)-mediated compound hydrolysis by measuring (S)-2-((1S,2R)-1-carboxy-2-hydroxypropyl)-5-((R)-tetrahydrofuran-2-yl)-2,3-dihydrothiazole-4-carboxylic acid formation at 5 mM incubated for 5 mins by 1H-NMR based analysis; assay type: ADME; details: bacteria, 5000 µM
[3] = Drug metabolism assessed as VIM-1 (unknown origin)-mediated compound hydrolysis by measuring (2R)-2-((1S,2R)-1-carboxy-2-hydroxypropyl)-5-((R)-tetrahydrofuran-2-yl)-2,5-dihydrothiazole-4-carboxylic acid formation at 5 mM incubated for 5 mins by 1H-NMR based analysis; assay type: ADME; details: bacteria, 5000 µM
[4] = Drug metabolism assessed as OXA-48 (unknown origin)-mediated compound hydrolysis by measuring (R)-2-((1S,2R)-1-carboxy-2-hydroxypropyl)-5-(4-hydroxybutylidene)-2,5-dihydrothiazole-4-carboxylic acid formation at 5 mM incubated for 55 mins by 1H-NMR based analysis; assay type: ADME; details: bacteria, 5000 µM
Outline: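 Reaction of OXA-48 (5 μM) with 5 mM faropenem for 55 min in 50 mM sodium phosphate pH 7.5, 10% (v/v) D2O. Products assigned from methyl group resonances in 700 MHz 1H NMR spectra.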

[5] = Drug metabolism assessed as OXA10 (unknown origin)-mediated compound hydrolysis by measuring (R)-2-((1S,2R)-1-carboxy-2-hydroxypropyl)-5-((R)-tetrahydrofuran-2-yl)-2,3-dihydrothiazole-4-carboxylic acid formation at 5 mM incubated for 16 hrs by 1H-NMR based analysis; assay type: ADME; details: bacteria, 5000 µM
Outline: (§1)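 OXA-10 at 5 μM with 5 mM faropenem, incubated 16 h in 50 mM sodium phosphate, pH 7.5, 10% (v/v) D2O. Product formation read by 1H NMR (700 MHz) methyl group resonances.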

Bradyrhizobium japonicum [6] = details: USDA110
[7] = Drug metabolism assessed as KPC-2 (unknown origin)-mediated compound hydrolysis by measuring (R)-2-((1S,2R)-1-carboxy-2-hydroxypropyl)-5-((R)-tetrahydrofuran-2-yl)-2,3-dihydrothiazole-4-carboxylic acid formation at 5 mM incubated for 72 mins by 1H-NMR based analysis; assay type: ADME; details: bacteria, 1.2 h, 5000 µM
[8] = Drug metabolism assessed as OXA-23 (unknown origin)-mediated compound hydrolysis by measuring (R)-2-((1S,2R)-1-carboxy-2-hydroxypropyl)-5-(4-hydroxybutylidene)-2,5-dihydrothiazole-4-carboxylic acid formation at 2 mM incubated for 15 mins by 1H-NMR based analysis; assay type: ADME; details: bacteria, 0.25 h, 2000 µM
[9] = Drug metabolism assessed as L1 (unknown origin)-mediated compound hydrolysis by measuring (S)-2-((1S,2R)-1-carboxy-2-hydroxypropyl)-5-((R)-tetrahydrofuran-2-yl)-2,3-dihydrothiazole-4-carboxylic acid formation at 5 mM incubated for 5 mins by 1H-NMR based analysis; assay type: ADME; details: bacteria, 5000 µM
Outline: (§2)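 L1 enzyme (125 nM) reacted with 5 mM faropenem for 5 min in 50 mM sodium phosphate pH 7.5 containing 10% (v/v) D2O. Product species assigned by 1H NMR (700 MHz) methyl resonances.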

Klebsiella pneumoniae [10] = test system: Klebsiella pneumoniae
[11] = Drug metabolism assessed as VIM-2 (unknown origin)-mediated compound hydrolysis by measuring (R)-2-((1S,2R)-1-carboxy-2-hydroxypropyl)-5-(4-hydroxybutylidene)-2,5-dihydrothiazole-4-carboxylic acid formation at 5 mM incubated for 5 mins by 1H-NMR based analysis; assay type: ADME; details: bacteria, 5000 µM
[12] = Drug metabolism assessed as VIM-2 (unknown origin)-mediated compound hydrolysis by measuring (S)-2-((1S,2R)-1-carboxy-2-hydroxypropyl)-5-(4-hydroxybutylidene)-2,5-dihydrothiazole-4-carboxylic acid formation at 5 mM incubated for 5 mins by 1H-NMR based analysis; assay type: ADME; details: bacteria, 5000 µM
Bacteria [13] = test system: Bacteria; remark: listed apart in the source
[14] = test system: Mycobacterium tuberculosis H37Rv
Bacteria [15] = test system: Bacteria; remark: listed apart in the source
Bacteria [16] = test system: Bacteria; remark: listed apart in the source
[17] = Drug metabolism assessed as L1 (unknown origin)-mediated compound hydrolysis by measuring (R)-2-((1S,2R)-1-carboxy-2-hydroxypropyl)-5-(4-hydroxybutylidene)-2,5-dihydrothiazole-4-carboxylic acid formation at 5 mM incubated for 5 mins by 1H-NMR based analysis; assay type: ADME; details: bacteria, 5000 µM
Outline: as §2

[18] = Drug metabolism assessed as NDM-1 (unknown origin)-mediated compound hydrolysis by measuring (R)-2-((1S,2R)-1-carboxy-2-hydroxypropyl)-5-((R)-tetrahydrofuran-2-yl)-2,3-dihydrothiazole-4-carboxylic acid formation at 5 mM incubated for 5 mins by 1H-NMR based analysis; assay type: ADME; details: bacteria, 5000 µM
Outline: (§3)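 NDM-1 used at 5 μM with 5 mM faropenem, 5 min incubation, in 50 mM sodium phosphate, pH 7.5, 10% (v/v) D2O. Degradation products monitored by 700 MHz 1H NMR via methyl group signals.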

[19] = Drug metabolism assessed as OXA10 (unknown origin)-mediated compound hydrolysis by measuring (S)-2-((1S,2R)-1-carboxy-2-hydroxypropyl)-5-(4-hydroxybutylidene)-2,5-dihydrothiazole-4-carboxylic acid formation at 5 mM incubated for 16 hrs by 1H-NMR based analysis; assay type: ADME; details: bacteria, 5000 µM
Outline: as §1

[20] = Drug metabolism assessed as OXA-23 (unknown origin)-mediated compound hydrolysis by measuring (R)-2-((1S,2R)-1-carboxy-2-hydroxypropyl)-5-((R)-tetrahydrofuran-2-yl)-2,3-dihydrothiazole-4-carboxylic acid formation at 2 mM incubated for 15 mins by 1H-NMR based analysis; assay type: ADME; details: bacteria, 0.25 h, 2000 µM
Klebsiella pneumoniae [21] = test system: Klebsiella pneumoniae; remark: listed apart in the source
[22] = Drug metabolism assessed as NDM-1 (unknown origin)-mediated compound hydrolysis by measuring (R)-2-((1S,2R)-1-carboxy-2-hydroxypropyl)-5-(4-hydroxybutylidene)-2,5-dihydrothiazole-4-carboxylic acid formation at 5 mM incubated for 5 mins by 1H-NMR based analysis; assay type: ADME; details: bacteria, 5000 µM
Outline: as §3

Bradyrhizobium japonicum [23] = details: USDA110; remark: listed apart in the source
[24] = test system: Mycobacterium tuberculosis H37Rv; remark: listed apart in the source
Bacteria [25] = test system: Bacteria; remark: listed apart in the source
[26] = Drug metabolism assessed as VIM-1 (unknown origin)-mediated compound hydrolysis by measuring (S)-2-((1S,2R)-1-carboxy-2-hydroxypropyl)-5-((R)-tetrahydrofuran-2-yl)-2,3-dihydrothiazole-4-carboxylic acid formation at 5 mM incubated for 5 mins by 1H-NMR based analysis; assay type: ADME; details: bacteria, 5000 µM
[27] = Drug metabolism assessed as L1 (unknown origin)-mediated compound hydrolysis by measuring (R)-2-((1S,2R)-1-carboxy-2-hydroxypropyl)-5-((R)-tetrahydrofuran-2-yl)-2,3-dihydrothiazole-4-carboxylic acid formation at 5 mM incubated for 5 mins by 1H-NMR based analysis; assay type: ADME; details: bacteria, 5000 µM
Outline: as §2

C[C@@H](O)[C@H]1C(=O)N2C(C(=O)O)=C([C@H]3CCCO3)S[C@H]12 [FAROPENEM]
Km (Bacteria [1]): 16.6 µM
Drug metabolism [2]: Metabolite_Detected
Drug metabolism [3]: Metabolite_Detected
Drug metabolism [4]: Metabolite_Detected
Drug metabolism [5]: Metabolite_Detected
Km (Bradyrhizobium japonicum [6]): 245 µM
Drug metabolism [7]: Metabolite_Detected
Drug metabolism [8]: Metabolite_Detected
Drug metabolism [9]: Metabolite_Detected
Km (Klebsiella pneumoniae [10]): 99 µM
Drug metabolism [11]: Metabolite_Detected
Drug metabolism [12]: Metabolite_Detected
kcat/Km (Bacteria [13]): 1.2 s⁻¹ µM⁻¹
kcat/Km [14]: 0.04 s⁻¹ µM⁻¹
Km (Bacteria [15]): 36.3 µM
kcat/Km (Bacteria [16]): 7.17 s⁻¹ µM⁻¹
Drug metabolism [17]: Metabolite_Detected
Drug metabolism [18]: Metabolite_Detected
Drug metabolism [19]: Metabolite_Detected
Drug metabolism [20]: Metabolite_Detected
kcat (Klebsiella pneumoniae [21]): 14.7 s⁻¹
Drug metabolism [22]: Metabolite_Detected
kcat (Bradyrhizobium japonicum [23]): 2 s⁻¹
Km [24]: 23 µM
kcat (Bacteria [25]): 43.7 s⁻¹
Drug metabolism [26]: Metabolite_Detected
Drug metabolism [27]: Metabolite_Detected
